Measurements taken from ChEMBL document CHEMBL4673378, “Investigating the effects of the core nitrogen atom configuration on the thermodynamic solubility of 6,5-bicyclic heterocycles” (Bioorg Med Chem Lett, 2021).
In brackets after ≈: the same amount, converted by molar mass.

Columns and labels:
Assay type in all cases: physicochemical
[1] = Melting point of the compound using crystalline form of sample
[2] = Thermodynamic solubility of compound in SLF at pH 6.9 using crystalline form of sample; conditions: read-out: Therm_solubility
Summary of the method: (§1)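 Thermodynamic solubility was measured from solid in Simulated Lung Fluid, buffered at pH 6.9 and containing 0.75 mM lecithin plus bovine serum albumin, reported in μg/mL. Runs were at least duplicate unless otherwise footnoted. Amorphous or crystalline material was used, as the line states.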

[3] = Thermodynamic solubility of compound in FaSSIF at pH 6.5 using crystalline form of sample; conditions: read-out: Therm_solubility
Summary of the method: (§2)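 Thermodynamic solubility in Fasted State Simulated Intestinal Fluid, buffered at pH 6.5 and containing 0.75 mM lecithin, reported in μg/mL. Runs were at least duplicate unless otherwise footnoted. Solid form was amorphous or crystalline, as the line states.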

[4] = Lipophilicity, log D of the compound at pH 7.4 by chromatographic reverse phase method; conditions: reverse phase chromatography
[5] = Kinetic solubility of the compound at pH 7.4 using crystalline form of sample; conditions: read-out: Kinetic_solubility
Summary of the method: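 Solubility at pH 7.4 measured from a 10 mM DMSO stock (stock concentration) of crystalline material, reported in μg/mL. Runs were at least duplicate unless otherwise footnoted.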

[6] = Ionization constant, pKa of the compound
[7] = Thermodynamic solubility of compound in FaSSIF at pH 6.5 using amorphous form of sample; conditions: read-out: Therm_solubility; summary of the method: as §2
[8] = Thermodynamic solubility of compound in SLF at pH 6.9 using amorphous form of sample; conditions: read-out: Therm_solubility; summary of the method: as §1
[9] = Melting point of the compound using amorphous form of sample

| SMILES | Tm [1] [°C] | solubility thermodynamic [2] [µg/mL] | solubility thermodynamic [3] [µg/mL] | chromatographic logD [4] | solubility kinetic [5] [µg/mL] | pKa [6] | solubility thermodynamic [7] [µg/mL] | solubility thermodynamic [8] [µg/mL] | Tm [9] [°C] |
| --- | --- | --- | --- | --- | --- | --- | --- | --- | --- |
| COc1ccc(-c2c(C)nc3c(NCc4cccnc4)cc(C)cn23)cc1OC | 85 | 33 (≈ 84.9 µM) | 109 (≈ 281 µM) | 4.9 | 86 (≈ 221 µM) | 6.5 |  |  |  |
| COc1ccc(-c2c(C)nn3c(NCc4cccnc4)nc(C)cc23)cc1OC | 101 | 6 (≈ 15.4 µM) | 31 (≈ 79.6 µM) | 5.5 | 35 (≈ 89.9 µM) | 2.8 |  |  |  |
| COc1ccc(-c2c(C)nn3c(NCC4CCOCC4)cc(C)nc23)cc1OC | 157 | 18 (≈ 45.4 µM) | 25 (≈ 63.1 µM) | 5.2 | > 180 | 5.7 |  |  |  |
| COc1ccc(-c2c(C)nc3c(NCC4CCOCC4)nc(C)cn23)cc1OC |  |  |  | 5.2 | 99 (≈ 250 µM) | 5.6 | 7 (≈ 17.7 µM) | 10 (≈ 25.2 µM) | 93 |
| COc1ccc(-c2c(C)nn3c(NCc4ccc(N(C)C)cc4)cc(C)nc23)cc1OC | 238 | 1 (≈ 2.32 µM) | 15 (≈ 34.8 µM) | 3.7 | 79 (≈ 183 µM) | 5.4 |  |  |  |
| COc1ccc(-c2c(C)nn3c(NCc4ccc(C(N)=O)cc4)nc(C)cc23)cc1OC | 194 | < 6 | 5 (≈ 11.6 µM) | 4.8 | 19 (≈ 44 µM) | 3.8 |  |  |  |
| COc1ccc(-c2c(C)nc3c(NCc4ccc(C(N)=O)cc4)nc(C)cn23)cc1OC |  |  |  | 3.9 | 53 (≈ 123 µM) | 5 | 32 (≈ 74.2 µM) | 9 (≈ 20.9 µM) | 191 |
| COc1ccc(-c2c(C)nc3c(NCc4ccc(C(N)=O)cc4)cc(C)cn23)cc1OC | 203 | 2 (≈ 4.65 µM) | 6 (≈ 13.9 µM) | 4.3 | 29 (≈ 67.4 µM) | 6.6 |  |  |  |
| COc1ccc(-c2c(C)nc3c(NCC4CCOCC4)cc(C)cn23)cc1OC | 90 | 29 (≈ 73.3 µM) | 233 (≈ 589 µM) | 6 | 64 (≈ 162 µM) | 6.7 |  |  |  |
| COc1ccc(-c2c(C)nn3c(NCc4cccnc4)cc(C)nc23)cc1OC | 149 | 39 (≈ 100 µM) | 141 (≈ 362 µM) | 4.3 | > 107 | 5.4 |  |  |  |
| COc1ccc(-c2c(C)nn3c(NCc4ccc(N(C)C)cc4)nc(C)nc23)cc1OC | 167 | 10 (≈ 23.1 µM) | 32 (≈ 74 µM) | 3.9 | 19 (≈ 43.9 µM) | 2.9 |  |  |  |
| COc1ccc(-c2c(C)nc3c(NCc4cccnc4)nc(C)cn23)cc1OC |  |  |  | 4.5 | 67 (≈ 172 µM) | 5.3 | 335 (≈ 860 µM) | 58 (≈ 149 µM) | 128 |
| COc1ccc(-c2c(C)nn3c(NCc4cccnc4)nc(C)nc23)cc1OC | 149 | 36 (≈ 92.2 µM) | 36 (≈ 92.2 µM) | 4.5 | > 150 | 2.5 |  |  |  |
| COc1ccc(-c2c(C)nn3c(NCC4CCOCC4)nc(C)nc23)cc1OC | 143 | 18 (≈ 45.3 µM) | 29 (≈ 73 µM) | 5.1 | > 165 | 3.1 |  |  |  |
| COc1ccc(-c2c(C)nn3c(NCC4CCOCC4)nc(C)cc23)cc1OC | 104 | 3 (≈ 7.57 µM) | 13 (≈ 32.8 µM) | 6.4 | 44 (≈ 111 µM) | 4.4 |  |  |  |
